Results from ChEMBL document CHEMBL4689842, “EUbOPEN Chemogenomics Library wave 1” (2021).

System: U2OS
Experiment: Multiplex assay against U2OS
Type: toxicity, cell-based
Settings: human
Method in brief: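 With compound added, live cells were imaged on a CQ1 microscope at 37°C and 5% CO2; staining with Hoechst33342, BioTracker Green Microtubule Cytoskeleton Dye, MitoTracker Red and Annexin V Alexa Fluor 680 had been done at seeding. The CellPathfinder machine-learning gating scheme split cells into Hoechst high-intensity objects or normal cells, normal cells into healthy, pyknosed or fragmented nuclei, and pyknosed cells into mitotic or apoptotic. The tubulin, mitochondrial-mass and membrane-permeability phenotypes are per cents of healthy-nucleus cells.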

[1] = 12 h, 1 µM, compound concentration 1 uM, replicate 1
[2] = 12 h, 1 µM, compound concentration 1 uM, replicate 2
[3] = 12 h, 10 µM, compound concentration 10 uM, replicate 1
[4] = 12 h, 10 µM, compound concentration 10 uM, replicate 2
[5] = 24 h, 1 µM, compound concentration 1 uM, replicate 1
[6] = 24 h, 1 µM, compound concentration 1 uM, replicate 2
[7] = 24 h, 10 µM, compound concentration 10 uM, replicate 1
[8] = 24 h, 10 µM, compound concentration 10 uM, replicate 2
[9] = 48 h, 1 µM, compound concentration 1 uM, replicate 1
[10] = 48 h, 1 µM, compound concentration 1 uM, replicate 2
[11] = 48 h, 10 µM, compound concentration 10 uM, replicate 1
[12] = 48 h, 10 µM, compound concentration 10 uM, replicate 2

`CN1CCCC(n2nc(Cc3ccc(Cl)cc3)c3ccccc3c2=O)CC1.Cl` (stereo not given) [AZELASTINE HYDROCHLORIDE] was tested, and the “Population Apoptotic (%)” value [1] was 42%, the “Population Fragmented Nuclei (%)” value [1] was 12% and the “Population Healthy Nuclei (%)” value [1] was 71%. For the same compound, the “Population Hoechst High Intensity Objects (%)” value [1] was 8%, the “Population Membrane Permeable-Phenotype (%)” value [1] was 11% and the “Population Mitochondria Different-Phenotype (%)” value [1] was 64%. For the same compound, the “Population Mitotic Cells (%)” value [1] was 57%, the “Population Normal (%)” value [1] was 91% and the “Population Pyknosed Nuclei (%)” value [1] was 16%. For the same compound, the “Population Tubulin-Different-Phenotype (%)” value [1] was 70%, the “Total Cell Count” value [1] was 95 and the “Population Apoptotic (%)” value [2] was 25%. For the same compound, the “Population Fragmented Nuclei (%)” value [2] was 6%, the “Population Healthy Nuclei (%)” value [2] was 84% and the “Population Hoechst High Intensity Objects (%)” value [2] was 11%. For the same compound, the “Population Membrane Permeable-Phenotype (%)” value [2] was 7%, the “Population Mitochondria Different-Phenotype (%)” value [2] was 57% and the “Population Mitotic Cells (%)” value [2] was 75%. The “Population Normal (%)” value [2] was 88%, the “Population Pyknosed Nuclei (%)” value [2] was 8% and the “Population Tubulin-Different-Phenotype (%)” value [2] was 68%. The “Total Cell Count” value [2] was 51, the “Population Apoptotic (%)” value [3] was 63% and the “Population Fragmented Nuclei (%)” value [3] was 18%. For the same compound, the “Population Healthy Nuclei (%)” value [3] was 52%, the “Population Hoechst High Intensity Objects (%)” value [3] was 12% and the “Population Membrane Permeable-Phenotype (%)” value [3] was 77%. The “Population Mitochondria Different-Phenotype (%)” value [3] was 97%, the “Population Mitotic Cells (%)” value [3] was 36% and the “Population Normal (%)” value [3] was 87%. The “Population Pyknosed Nuclei (%)” value [3] was 28%, the “Population Tubulin-Different-Phenotype (%)” value [3] was 97% and the “Total Cell Count” value [3] was 87. The “Population Apoptotic (%)” value [4] was 57%, the “Population Fragmented Nuclei (%)” value [4] was 14% and the “Population Healthy Nuclei (%)” value [4] was 70%. For the same compound, the “Population Hoechst High Intensity Objects (%)” value [4] was 4%, the “Population Membrane Permeable-Phenotype (%)” value [4] was 84% and the “Population Mitochondria Different-Phenotype (%)” value [4] was 98%. The “Population Mitotic Cells (%)” value [4] was 42%, the “Population Normal (%)” value [4] was 95% and the “Population Pyknosed Nuclei (%)” value [4] was 15%. The “Population Tubulin-Different-Phenotype (%)” value [4] was 100%, the “Total Cell Count” value [4] was 96 and the “Population Apoptotic (%)” value [5] was 33%. For the same compound, the “Population Fragmented Nuclei (%)” value [5] was 16%, the “Population Healthy Nuclei (%)” value [5] was 65% and the “Population Hoechst High Intensity Objects (%)” value [5] was 5%. For the same compound, the “Population Membrane Permeable-Phenotype (%)” value [5] was 5%, the “Population Mitochondria Different-Phenotype (%)” value [5] was 70% and the “Population Mitotic Cells (%)” value [5] was 66%. The “Population Normal (%)” value [5] was 94%, the “Population Pyknosed Nuclei (%)” value [5] was 17% and the “Population Tubulin-Different-Phenotype (%)” value [5] was 68%. The “Total Cell Count” value [5] was 108, the “Population Apoptotic (%)” value [6] was 50% and the “Population Fragmented Nuclei (%)” value [6] was 7%. For the same compound, the “Population Healthy Nuclei (%)” value [6] was 76%, the “Population Hoechst High Intensity Objects (%)” value [6] was 8% and the “Population Membrane Permeable-Phenotype (%)” value [6] was 10%. The “Population Mitochondria Different-Phenotype (%)” value [6] was 57%, the “Population Mitotic Cells (%)” value [6] was 50% and the “Population Normal (%)” value [6] was 91%. The “Population Pyknosed Nuclei (%)” value [6] was 15%, the “Population Tubulin-Different-Phenotype (%)” value [6] was 50% and the “Total Cell Count” value [6] was 57. For the same compound, the “Population Apoptotic (%)” value [7] was 90%, the “Population Fragmented Nuclei (%)” value [7] was 29% and the “Population Healthy Nuclei (%)” value [7] was 46%. For the same compound, the “Population Hoechst High Intensity Objects (%)” value [7] was 10%, the “Population Membrane Permeable-Phenotype (%)” value [7] was 95% and the “Population Mitochondria Different-Phenotype (%)” value [7] was 97%. The “Population Mitotic Cells (%)” value [7] was 9%, the “Population Normal (%)” value [7] was 89% and the “Population Pyknosed Nuclei (%)” value [7] was 24%. The “Population Tubulin-Different-Phenotype (%)” value [7] was 100%, the “Total Cell Count” value [7] was 99 and the “Population Apoptotic (%)” value [8] was 95%. The “Population Fragmented Nuclei (%)” value [8] was 16%, the “Population Healthy Nuclei (%)” value [8] was 58% and the “Population Hoechst High Intensity Objects (%)” value [8] was 4%. For the same compound, the “Population Membrane Permeable-Phenotype (%)” value [8] was 98%, the “Population Mitochondria Different-Phenotype (%)” value [8] was 100% and the “Population Mitotic Cells (%)” value [8] was 4%. The “Population Normal (%)” value [8] was 95%, the “Population Pyknosed Nuclei (%)” value [8] was 25% and the “Total Cell Count” value [8] was 96. For the same compound, the “Population Apoptotic (%)” value [9] was 54%, the “Population Fragmented Nuclei (%)” value [9] was 15% and the “Population Healthy Nuclei (%)” value [9] was 67%. The “Population Hoechst High Intensity Objects (%)” value [9] was 6%, the “Population Membrane Permeable-Phenotype (%)” value [9] was 5% and the “Population Mitochondria Different-Phenotype (%)” value [9] was 37%. For the same compound, the “Population Mitotic Cells (%)” value [9] was 45%, the “Population Normal (%)” value [9] was 93% and the “Population Pyknosed Nuclei (%)” value [9] was 16%. For the same compound, the “Population Tubulin-Different-Phenotype (%)” value [9] was 53%, the “Total Cell Count” value [9] was 143 and the “Population Apoptotic (%)” value [10] was 50%. For the same compound, the “Population Fragmented Nuclei (%)” value [10] was 11%, the “Population Healthy Nuclei (%)” value [10] was 74% and the “Population Hoechst High Intensity Objects (%)” value [10] was 7%. The “Population Membrane Permeable-Phenotype (%)” value [10] was 16%, the “Population Mitochondria Different-Phenotype (%)” value [10] was 41% and the “Population Mitotic Cells (%)” value [10] was 50%. For the same compound, the “Population Normal (%)” value [10] was 92%, the “Population Pyknosed Nuclei (%)” value [10] was 14% and the “Population Tubulin-Different-Phenotype (%)” value [10] was 47%. For the same compound, the “Total Cell Count” value [10] was 77, the “Population Apoptotic (%)” value [11] was 87% and the “Population Fragmented Nuclei (%)” value [11] was 23%. For the same compound, the “Population Healthy Nuclei (%)” value [11] was 39%, the “Population Hoechst High Intensity Objects (%)” value [11] was 11% and the “Population Membrane Permeable-Phenotype (%)” value [11] was 93%. The “Population Mitochondria Different-Phenotype (%)” value [11] was 100%, the “Population Mitotic Cells (%)” value [11] was 12% and the “Population Normal (%)” value [11] was 88%. The “Population Pyknosed Nuclei (%)” value [11] was 36%, the “Total Cell Count” value [11] was 95 and the “Population Apoptotic (%)” value [12] was 93%. The “Population Fragmented Nuclei (%)” value [12] was 22%, the “Population Healthy Nuclei (%)” value [12] was 48% and the “Population Hoechst High Intensity Objects (%)” value [12] was 5%. For the same compound, the “Population Membrane Permeable-Phenotype (%)” value [12] was 98%, the “Population Mitochondria Different-Phenotype (%)” value [12] was 98% and the “Population Mitotic Cells (%)” value [12] was 6%. For the same compound, the “Population Normal (%)” value [12] was 94%, the “Population Pyknosed Nuclei (%)” value [12] was 29% and the “Population Tubulin-Different-Phenotype (%)” value [12] was 100%. For the same compound, the “Total Cell Count” value [12] was 119.
